Where two headings read alike, the source gives them in different places. Numbered stars: 1 amine (or outer) side, 2 acyl side, 3 side chain; on linkers, the order of the positions; unused ones are H or OH. Bridge positions count the residues as written; N and C are the ends. Square brackets hold non-standard residues; d marks the D form. Peptide text beside a SMILES is read from it. I, II: the chains in the order shown. Actinocin(9to1) = Cc1c2oc3c(C)ccc(C(=O)[*:1])c3nc-2c(C(=O)[*:2])c(N)c1=O; NMeV = CN[C@H](C(=O)O)C(C)C; Sar = CNCC(=O)O
Legend:
[1] = format: in vivo, human
Procedure, shortened: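 Five 2.5 mL catheter samples (three-draw-flush) taken on one of two random schedules, 5 min to 48-168 h post-infusion. Sodium-heparin plasma was separated within 6 h and frozen. LC-MS/MS, LLOQ 0.5 ng/mL. Noncompartmental: k_z from the last 3 points; AUC by linear trapezoid plus Clast/k_z; CL = dose/AUC∞; Vz = dose/(k_z·AUC∞). Episodes were compared by paired two-sided t-test on log-transformed differences.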

patients <17 years old [2] = assay: Vincristine target toxicity; format: in vivo, human; details: greater than baseline; weekly for one month and monthly for 6 months from sampling
Procedure, shortened: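 Vincristine-treated patients in four age cohorts were graded for neuropathy by CTC v3 (before 10/1/10) or CTCAE 4.03. Assessed weekly for one month, then monthly for 6 months from PK sampling. Only new-onset events or grade increases over baseline after sampling counted. Incidence was related to PK parameters and demographics by univariate logistic regression, then backward-selection multivariate regression.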

patients <17 years old [3] = assay: Actinomycin-D target toxicities; format: in vivo, human; details: during the study
Procedure, shortened: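 Actinomycin-D given to patients in four age cohorts (<1, 1 to <3, 3 to <12, 12 to <17 years). Grade 3 ALT, AST, GGT elevation, sinusoidal obstructive syndrome, and grade 3 neutrophil or platelet decrease were reported weekly for 21 days after PK sampling. Only new-onset events or grade increases over baseline counted. Each toxicity was related to PK and demographics by univariate logistic regression, then backward-selection multivariate regression.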

[4] = patients (n = 17) with two episodes of sampling, ratio (95% CI), P=0.05

Row | SMILES | Clearance ([1]; all ages, n=132 patients, median, CV 67%) | half-life ([1]; all ages, n=132 patients, median, CV 73%) | AUC ([1]; all ages, n=132 patients, median, CV 98%) | clearance, ratio between two sampling episodes ([1]; patients (n = 17) with two episodes of sampling, ratio (95% CI), P=0.04) | CL/BSA, ratio between two sampling episodes [1, 4] | Vz/BSA, ratio between two sampling episodes [1, 4] | patients with grade 3 peripheral motor neuropathy (patients <17 years old [2]) | patients with grade 3 peripheral sensory neuropathy (patients <17 years old [2]) | half-life ([1]; all ages, n=52 patients, median, CV 60%) | Clearance ([1]; all ages, n=52 patients, median, CV 90%) | median AUC of the youngest group, lower than the oldest groups ([1]; children <1 year vs oldest groups, consistent with the difference in dose) | sinusoidal obstructive syndrome (patients <17 years old [3])
1 | CC[C@]1(O)C[C@H]2CN(CCc3c([nH]c4ccccc34)[C@@](C(=O)OC)(c3cc4c(cc3OC)N(C=O)[C@H]3[C@@](O)(C(=O)OC)[C@H](OC(C)=O)[C@]5(CC)C=CCN6CC[C@]43[C@@H]65)C2)C1 [Vincristine] | 17.2 L/hr/m^2 | 14.6 h | 0.078 µg·h/mL | 1.54 (1.03,2.31) | 1.50 (0.99–2.25) | 1.56 (0.99–2.46) | four | four |  |  |  | 
2 | Cc1c2oc3c(C)ccc(C(=O)N[C@@H]4C(=O)N[C@H](C(C)C)C(=O)N5CCC[C@H]5C(=O)N(C)CC(=O)N(C)[C@@H](C(C)C)C(=O)O[C@@H]4C)c3nc-2c(C(=O)N[C@@H]2C(=O)N[C@H](C(C)C)C(=O)N3CCC[C@H]3C(=O)N(C)CC(=O)N(C)[C@@H](C(C)C)C(=O)O[C@@H]2C)c(N)c1=O [Actinomycin-D] (I: T[dV]P[Sar][NMeV] / II: T[dV]P[Sar][NMeV]; ester I:1-I:C, II:1-II:C; linker I:N-II:N via Actinocin(9to1)) |  |  |  |  |  |  |  |  | 25 h | 4.6 L/hr/m^2 | approximately 50% | No participant experienced sinusoidal obstructive syndrome
